In ChEMBL document CHEMBL3227993, “Studies on 3-substituted 1,2-benzisoxazole derivatives. 6. Syntheses of 3-(sulfamoylmethyl)-1,2-benzisoxazole derivatives and their anticonvulsant activities” (J Med Chem, 1979) one finds ED50, TD50 and Activity data, which are given here for 45 compounds.

Data set [1] deals with Mus musculus. Put plainly: Anticonvulsant activity in po dosed STD-dd mouse assessed as protection against hind-limb extensor component of maximal electroshock seizure administered via gavage measured 2 hrs after drug dosing. In kind it is functional. The procedure, abridged:
(§1)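 Mice dosed by gavage as a suspension in 5% tragacanth solution. Maximal electroshock was given as 60-Hz, 25-mA current for 0.2 s through corneal electrodes, 2 h after dosing. Protection was scored as prevention of hind-limb extension. Preliminary screen used 100 mg/kg. For ED50, groups of ten mice per dose level at ≥4 dose levels, with values calculated by Litchfield–Wilcoxon.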
A general note: Protection in the maximal electroshock model is a classic sign of anticonvulsant action.

Data set [2] can be described thus: Neurotoxicity in po dosed STD-dd mouse assessed as muscle incoordination administered via gavage by rotarod test. In kind it is toxicity, organism-based, Muscle tissue. The settings on record: in vivo. An outline of the steps: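 Gavage dosing as a suspension in 5% tragacanth solution, with ten mice per dose level at ≥4 levels. Rotarod test 2 h after dosing used a horizontal rod 2.5 cm in diameter rotating at 11 rpm. Minimal neurotoxicity end point was muscle incoordination, i.e. inability to stay on the rod. NTD50 was calculated by Litchfield–Wilcoxon.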
(In general: In the rotarod test animals must keep their balance on a rotating rod.)

In data set [3] the test system is Mus musculus. Put plainly: Anticonvulsant activity in STD-dd mouse assessed as protection against hind-limb extensor component of maximal electroshock seizure at 100 mg/kg, po administered via gavage measured 2 hrs after drug dosing. On the set-up: dose 100 mg/kg. The class given is functional, organism-based. An outline of the steps: as §1

The source made the active and inactive calls. The calls are words filed in the database; no cut-off is given here.

As for `CN(C)S(=O)(=O)Cc1noc2ccc(F)cc12`, the ED50 – broadly, the dose that gives a 50% effect, or the effect in half of the subjects – in the data set on Mus musculus [1] stood at 32 mg/kg. In addition, the TD50 (in general, the 50% point of the dose-response relation for the toxic effect studied) in data set [2] worked out at 350 mg/kg. With `NS(=O)(=O)CCc1noc2ccccc12`, in the data set with Mus musculus [1], the ED50 is 26 mg/kg. `NS(=O)(=O)Cc1noc2ccc(F)cc12`: the ED50 in the data set with Mus musculus [1] is 15 mg/kg. For the compound `Cc1ccc2onc(CS(N)(=O)=O)c2c1`, the result in the data set on Mus musculus [3] was inactive.

On to `Cc1cccc2c(CS(N)(=O)=O)noc12`, for which the result in the data set with Mus musculus [3] was inactive. Take `CCNS(=O)(=O)Cc1noc2ccc(F)cc12`: in the data set on Mus musculus [1], the 50% effective dose (ED50) was 32 mg/kg. In data set [2], the TD50 is 200 mg/kg. As for `CCCNS(=O)(=O)Cc1noc2ccccc12`, in the data set with Mus musculus [3], the outcome was inactive. The same measure, in the same setting: then `NS(=O)(=O)Cc1noc2ccc([N+](=O)[O-])cc12`, with “inactive”.

With `NS(=O)(=O)Cc1noc2ccc(Cl)cc12`, the ED50 in the data set on Mus musculus [1] turned out to be 14 mg/kg. Besides, the TD50 in data set [2] came to 52 mg/kg. The corresponding values for `CC(C)NS(=O)(=O)Cc1noc2ccc(F)cc12` are 38 mg/kg and 109 mg/kg.

With `O=S(=O)(Cc1noc2ccccc12)NO`, the ED50 in the data set with Mus musculus [1] stood at 32 mg/kg. Still for that read-out and setting: under `NS(=O)(=O)CCCc1noc2ccccc12` stands 39 mg/kg; under `NS(=O)(=O)Cc1noc2cc(F)ccc12`, 19 mg/kg.

Turning to `O=S(=O)(Cc1noc2ccccc12)NCc1ccccc1`, in the data set with Mus musculus [3], the result was inactive. Consider `CNS(=O)(=O)Cc1noc2ccc(Br)cc12`, for which, in the data set on Mus musculus [1], the ED50 came to 15 mg/kg.

`CCNS(=O)(=O)Cc1noc2ccccc12`: the ED50 with Mus musculus [1] was determined as 39 mg/kg. Further, the TD50 in data set [2] turned out to be 223 mg/kg.

For `CC(C)NS(=O)(=O)Cc1noc2ccc(Cl)cc12`, the ED50 in the data set with Mus musculus [1] is 100 mg/kg.

Take `O=S(=O)(Cc1noc2ccccc12)N1CCN(c2ccccc2)CC1`: the outcome in the data set on Mus musculus [3] was inactive. As to `CCC1(CC)C(=O)NC(=O)N(C)C1=O` [METHARBITAL], the ED50 in the data set on Mus musculus [1] is 60.8 mg/kg. For the same compound, in data set [2], the TD50 was 87.9 mg/kg.

For the compound `CN1CCN(S(=O)(=O)Cc2noc3ccccc23)CC1`, in the data set with Mus musculus [1], the ED50 was 57 mg/kg. For `O=S(=O)(Cc1noc2ccccc12)N1CCN(Cc2ccccc2)CC1`, in the data set on Mus musculus [3], the result was inactive. On to `CCNS(=O)(=O)Cc1noc2ccc(Cl)cc12`, for which the ED50 in the data set on Mus musculus [1] is 21 mg/kg.

`CNS(=O)(=O)Cc1noc2ccc(Cl)cc12`: the ED50 in the data set with Mus musculus [1] was determined as 20 mg/kg. The TD50 in data set [2] is 60 mg/kg.

Turning to `CNS(=O)(=O)Cc1noc2ccc(F)cc12`, the ED50 in the data set on Mus musculus [1] came out at 35 mg/kg. In addition, the TD50 in data set [2] was found to be 168 mg/kg.

For `O=S(=O)(Cc1noc2ccccc12)NCCO`, the result with Mus musculus [3] was inactive. Turning to `CC(C)NS(=O)(=O)Cc1noc2ccccc12`, in the data set with Mus musculus [1], the ED50 turned out to be 56 mg/kg. Besides, the TD50 in data set [2] stood at 340 mg/kg. Regarding `CN(C)NS(=O)(=O)Cc1noc2ccccc12`, the outcome in the data set with Mus musculus [3] was inactive.

On to `COc1ccc2onc(CS(N)(=O)=O)c2c1`, for which, in the data set with Mus musculus [3], the result was inactive. Regarding `NS(=O)(=O)Cc1noc2ccc(Br)cc12`, the ED50 in the data set on Mus musculus [1] was 14 mg/kg. In data set [2], the TD50 worked out at 60 mg/kg.

`O=S(=O)(Cc1noc2ccccc12)N1CCCCC1`: the result in the data set with Mus musculus [3] was inactive. In the case of `CN1CCN(S(=O)(=O)Cc2noc3ccc(F)cc23)CC1`, the ED50 in the data set with Mus musculus [1] worked out at 100 mg/kg. The TD50 in data set [2] was 142 mg/kg. The corresponding values for `CC(C)NS(=O)(=O)Cc1noc2ccc(Br)cc12` are 22 mg/kg and 93 mg/kg. Turning to `NNS(=O)(=O)Cc1noc2ccccc12`, the outcome in the data set with Mus musculus [3] was inactive. Turning to `CN1CCN(S(=O)(=O)Cc2noc3ccc(Br)cc23)CC1`, the ED50 with Mus musculus [1] was 88 mg/kg. Further, in data set [2], the TD50 is 87 mg/kg. The corresponding values for `CN(C)S(=O)(=O)Cc1noc2ccc(Cl)cc12` are 57 mg/kg and 250 mg/kg. The corresponding values for `CN(C)S(=O)(=O)Cc1noc2ccc(Br)cc12` are 45 mg/kg and 100 mg/kg.

As to `O=S(=O)(Cc1noc2ccccc12)Nc1ccccc1`, the result in the data set on Mus musculus [3] was inactive. The same measure, in the same setting: then `COC(=O)c1ccccc1NS(=O)(=O)Cc1noc2ccccc12`, with “inactive”. As for `CNS(=O)(=O)Cc1noc2ccccc12`, the median effective dose (ED50) in the data set with Mus musculus [1] turned out to be 23 mg/kg.

Take `CCNS(=O)(=O)Cc1noc2ccc(Br)cc12`: the ED50 in the data set on Mus musculus [1] stood at 18 mg/kg. The TD50 in data set [2] was found to be 66 mg/kg. As to `CN(C)CCCNS(=O)(=O)Cc1noc2ccccc12`, the outcome in the data set with Mus musculus [3] was inactive. On to `CN(C)S(=O)(=O)Cc1noc2ccccc12`, for which the ED50 in the data set with Mus musculus [1] is 37 mg/kg. Turning to `NS(=O)(=O)Cc1noc2ccccc12` [ZONISAMIDE], in the data set on Mus musculus [1], the ED50 was 20 mg/kg. Take `O=S(=O)(Cc1noc2ccccc12)N1CCOCC1`: the outcome in the data set with Mus musculus [3] was inactive. On to `O=C1NC(=O)C(c2ccccc2)(c2ccccc2)N1` [PHENYTOIN], for which the ED50 in the data set on Mus musculus [1] amounted to 10 mg/kg. Further, the TD50 in data set [2] was found to be 111 mg/kg.
